SMILES strings stand for the structures. Where a SMILES comes first, the peptide text is derived from it. [ ]: non-standard residue; d: D form. The star is where a group is joined. Dmt = Cc1cc(O)cc(C)c1C[C@H](N)C(=O)O; Tic = O=C(O)[C@@H]1Cc2ccccc2CN1; Cbz = O=C(OCc1ccccc1)* Some results are limits rather than exact numbers.

Assay [1] concerns the target Mu-type opioid receptor (Cavia porcellus, UniProt P97266). Kind of assay: Agonist activity against mu opioid receptor of guinea pig ileum. The assay is classed as functional, tissue-based. A digest of the protocol: (§1)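 Electrically stimulated isolated tissue: guinea pig ileum for μ and mouse vas deferens for δ. Agonist IC50 taken from dose–response curves. Values are mean ± SE from at least five fresh tissue samples.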

The nature of assay [2]: Inhibition constant against synaptosomal Delta Opioid Receptor. A digest of the protocol: (§2)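 Competitive binding on synaptosomal membranes from several separate preparations, run as independent duplicate assays with five to eight peptide doses each. Ki derived by the Cheng–Prusoff relation. Values reported as mean ± SE with n repetitions.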
Assay [3] can be described thus: Inhibition constant against synaptosomal Mu opioid receptor. A digest of the protocol:
as §2

In assay [4] the target is T1, Delta-type opioid receptor (Mus musculus, UniProt P32300). Briefly: Agonistic activity against delta opioid receptor of mouse vas deferens assay. The assay is classed as functional, tissue-based. A digest of the protocol:
as §1

In assay [5] the target is T1, Delta-type opioid receptor. Briefly: Antagonist activity in mouse vas deferens assay. The assay is classed as functional, tissue-based. The settings on record: read-out: pA2 (converted). A digest of the protocol:
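Electrically stimulated mouse vas deferens, with deltorphin C as the δ agonist. Antagonism expressed as pA2: the negative log of the molar antagonist concentration that doubles the agonist concentration needed to restore the original submaximal response.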

Assay [6] deals with Opioid receptors; mu & delta (Homo sapiens) (UniProt P41143+P35372). Briefly: Selectivity for synaptosomal Mu rather than Delta Opioid Receptors. The assay is classed as protein assay.
Sequence of Opioid receptors; mu & delta (Homo sapiens) (P35372 whole entry, looked up): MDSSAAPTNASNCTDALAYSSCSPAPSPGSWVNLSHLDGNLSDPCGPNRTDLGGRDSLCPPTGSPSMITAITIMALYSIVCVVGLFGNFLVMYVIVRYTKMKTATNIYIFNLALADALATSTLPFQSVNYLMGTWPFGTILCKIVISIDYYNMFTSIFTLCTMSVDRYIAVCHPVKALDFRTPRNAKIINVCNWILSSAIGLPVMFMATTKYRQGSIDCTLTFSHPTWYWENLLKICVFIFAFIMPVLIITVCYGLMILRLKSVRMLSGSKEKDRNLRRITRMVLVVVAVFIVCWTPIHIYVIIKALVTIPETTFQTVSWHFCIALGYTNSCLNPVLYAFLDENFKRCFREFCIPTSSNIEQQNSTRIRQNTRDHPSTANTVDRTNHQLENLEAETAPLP
Sequence of Opioid receptors; mu & delta (Homo sapiens) (P41143 whole entry, looked up): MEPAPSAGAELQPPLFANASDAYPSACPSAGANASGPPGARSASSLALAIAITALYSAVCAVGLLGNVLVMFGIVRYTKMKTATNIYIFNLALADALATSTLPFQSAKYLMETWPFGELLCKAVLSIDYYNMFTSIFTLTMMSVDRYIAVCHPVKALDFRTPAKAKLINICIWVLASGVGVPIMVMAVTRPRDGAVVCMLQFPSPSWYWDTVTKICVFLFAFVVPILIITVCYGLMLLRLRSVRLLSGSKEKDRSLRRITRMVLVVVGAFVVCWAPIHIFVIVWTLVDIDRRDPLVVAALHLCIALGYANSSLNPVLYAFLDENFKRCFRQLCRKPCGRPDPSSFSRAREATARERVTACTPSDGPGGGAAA

Sequence of Mu-type opioid receptor (P97266 whole entry): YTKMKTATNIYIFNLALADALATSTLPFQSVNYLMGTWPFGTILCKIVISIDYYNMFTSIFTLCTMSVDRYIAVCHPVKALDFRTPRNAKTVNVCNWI
T1 sequence (P32300 whole entry): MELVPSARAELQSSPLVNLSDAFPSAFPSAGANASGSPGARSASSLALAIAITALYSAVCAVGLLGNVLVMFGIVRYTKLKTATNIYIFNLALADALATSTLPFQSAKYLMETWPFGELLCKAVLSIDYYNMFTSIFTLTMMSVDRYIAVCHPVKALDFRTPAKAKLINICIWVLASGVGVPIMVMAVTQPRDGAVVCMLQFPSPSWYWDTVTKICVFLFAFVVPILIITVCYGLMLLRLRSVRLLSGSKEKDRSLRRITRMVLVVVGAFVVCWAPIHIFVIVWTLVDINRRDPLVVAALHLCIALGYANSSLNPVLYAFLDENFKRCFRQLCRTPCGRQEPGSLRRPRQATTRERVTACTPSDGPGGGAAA

Consider `Cc1cc(O)cc(C)c1C[C@H](N)C(=O)N[C@H](CCC/N=C(/N)N[N+](=O)[O-])C(=O)N[C@@H](Cc1ccccc1)C(=O)N[C@@H](CCCCNC(=O)OCc1ccccc1)C(=O)O`, for which the IC50 in assay [1] amounted to 63 nM; in assay [4] it was 682 nM. Also, the Ki in assay [2] stood at 47.6 nM; in assay [3], 1.45 nM.
Take `Cc1cc(O)cc(C)c1C[C@H](N)C(=O)N[C@H](CCCN=C(N)N[N+](=O)[O-])C(=O)N[C@@H](Cc1ccccc1)C(=O)N[C@@H](CCCCNC(=O)OCc1ccccc1)C(N)=O`: the IC50 came to 0.509 nM in assay [1] and 1.69 nM in assay [4]. Moreover, the Ki amounted to 24.2 nM in assay [2] and 0.15 nM in assay [3].
For `Cc1cc(O)cc(C)c1C[C@H](N)C(=O)N1Cc2ccccc2C[C@H]1C(=O)N[C@@H](Cc1ccccc1)C(=O)N[C@@H](CCCCNC(=O)OCc1ccccc1)C(N)=O` (H-[Dmt][Tic]FK(Cbz)-NH2), the IC50 in assay [1] was 1890 nM; in assay [4] it was more than 10000 nM. The Ki in assay [2] is 0.23 nM; in assay [3], 1.14 nM. The Kb in assay [5] was 3.8 nM. The Selectivity in assay [6] is 5.
Take `Cc1cc(O)cc(C)c1C[C@H](N)C(=O)N1Cc2ccccc2C[C@H]1C(=O)N[C@@H](Cc1ccccc1)C(=O)N[C@@H](CCCCNC(=O)OCc1ccccc1)C(=O)O` (H-[Dmt][Tic]FK(Cbz)-OH): the IC50 in assay [1] and in assay [4] was more than 10000 nM each time. In addition, the Kb in assay [5] was 0.00372 nM. This compound gave a Selectivity in assay [6] of 145.

In general, IC50 refers to the midpoint of a concentration-inhibition curve. What is called Ki is the dissociation constant of the complex between target and ligand, obtained from inhibition or displacement.

Values taken from ChEMBL document CHEMBL1145172, “From the potent and selective mu opioid receptor agonist H-Dmt-d-Arg-Phe-Lys-NH(2) to the potent delta antagonist H-Dmt-Tic-Phe-Lys(Z)-OH” (J Med Chem, 2005).
